The subject of assay [1] is Salmonella enteritidis. Description: Antibacterial activity against ciprofloxacin-susceptible Salmonella enteritidis 1A-revertC2 harboring gyrA D87Y/S83F mutant, parC D79N mutant, soxR R133C/R20H mutant, soxS E52K mutant and marA I111N/H115Q mutant gene after 70 passages by CLSI method. The assay is classed as functional, Salmonella enterica subsp. enterica serovar Enteritidis. Conditions: Salmonella enterica.

Assay [2] concerns Salmonella enteritidis. In words: Antibacterial activity against wild type Salmonella enteritidis 104 harboring gyrA D87Y mutant gene by CLSI method. The format is functional, Salmonella enterica subsp. enterica serovar Enteritidis. Particulars: Salmonella enterica.
Assay [3] concerns Salmonella enteritidis. In words: Antibacterial activity against ciprofloxacin-resistant Salmonella enteritidis 5408 harboring gyrA D87Y mutant, gyrB E466D mutant, parE V461G mutant and ramR G25A mutant gene after 200 passages by CLSI method. The format is functional, Salmonella enterica subsp. enterica serovar Enteritidis. Conditions: Salmonella enterica.
In assay [4] the test system is Salmonella enteritidis. In words: Antibacterial activity against wild type Salmonella enteritidis 5408 harboring gyrA D87Y mutant gene by CLSI method. The format is functional, Salmonella enterica subsp. enterica serovar Enteritidis. Particulars: Salmonella enterica.
Assay [5] concerns Salmonella enteritidis. Description: Antibacterial activity against ciprofloxacin-resistant Salmonella enteritidis 104 harboring gyrA D87Y/S83F mutant, soxR R20H mutant and soxS E52K mutant gene by CLSI method. Conditions: Salmonella enterica.
The test system of assay [6] is Salmonella enteritidis. Description: Antibacterial activity against ciprofloxacin-susceptibility revert strain of Salmonella enteritidis 104 harboring gyrA D87Y/S83F mutant, parC D79N mutant, soxR E16G/R20H mutant and soxS E52K mutant gene after 20 passages by CLSI method. Particulars: Salmonella enterica. The format is functional, Salmonella enterica subsp. enterica serovar Enteritidis.

The subject of assay [7] is Salmonella enteritidis. In words: Antibacterial activity against Salmonella enteritidis NCTC 13349 by CLSI method. The format is functional, Salmonella enterica subsp. enterica serovar Enteritidis. Conditions: Salmonella enterica.
The test system of assay [8] is Salmonella enteritidis. In words: Antibacterial activity against wild type Salmonella enteritidis 104 harboring gyrA D87Y mutant gene after 24 hrs by spectrophotometry. The format is functional, organism-based. Particulars: Salmonella enterica subsp. enterica serovar Enteritidis. The gist of the method: (§1)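 Growth in TSB: colony from TSA (37°C, 18 h) grown overnight in 10 ml TSB, 1 ml into 100 ml TSB, shaken aerobically at 37°C. Absorbance read hourly for 8 h, then at 24 h, by spectrophotometer.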

The test system of assay [9] is Salmonella enteritidis. Description: Antibacterial activity against ciprofloxacin-susceptibility revert strain of Salmonella enteritidis 104 harboring gyrA D87Y/S83F mutant, parC D79N mutant, soxR E16G/R20H mutant and soxS E52K mutant gene assessed as reduction in swarm motility after overnight incubation. The format is functional, Salmonella enterica subsp. enterica serovar Enteritidis. The gist of the method:
(§2)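 Swarm assay: overnight LB culture pelleted, washed once, concentrated 50-fold. 2 µl spotted on LB with 0.2% gellan gum, incubated overnight at 30°C. Colony spread measured in mm. Reduction expressed relative to the parent strain.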

The test system of assay [10] is Salmonella enteritidis. In words: Antibacterial activity against ciprofloxacin-resistant Salmonella enteritidis 5408 harboring gyrA D87Y mutant, gyrB E466D mutant, parE V461G mutant and ramR G25A mutant gene assessed as reduction in swarm motility after overnight incubation. The format is functional, Salmonella enterica subsp. enterica serovar Enteritidis. Put shortly: as §2

The subject of assay [11] is Salmonella enteritidis. Description: Antibacterial activity against ciprofloxacin-resistant Salmonella enteritidis 5408 harboring gyrA D87Y mutant, gyrB E466D mutant, parE V461G mutant and ramR G25A mutant gene assessed as width of bacterial rods by microscopy. The assay is classed as functional, Salmonella enterica subsp. enterica serovar Enteritidis.
For assay [12], the system named is Salmonella enteritidis. In words: Antibacterial activity against ciprofloxacin-susceptible Salmonella enteritidis 1A-revertC2 harboring gyrA D87Y/S83F mutant, parC D79N mutant, soxR R133C/R20H mutant, soxS E52K mutant and marA I111N/H115Q mutant gene after 70 passages after 24 hrs by spectrophotometry. The format is functional, organism-based. Conditions: Salmonella enterica subsp. enterica serovar Enteritidis. Put shortly: as §1

In assay [13] the test system is Salmonella enteritidis. Description: Antibacterial activity against ciprofloxacin-resistant Salmonella enteritidis 104 harboring gyrA D87Y/S83F mutant, soxR R20H mutant and soxS E52K mutant gene assessed as length of bacterial rods by microscopy. The format is functional, Salmonella enterica subsp. enterica serovar Enteritidis.
For assay [14], the system named is Salmonella enteritidis. Description: Antibacterial activity against wild type Salmonella enteritidis 5408 harboring gyrA D87Y mutant gene assessed as length of bacterial rods by microscopy. The format is functional, Salmonella enterica subsp. enterica serovar Enteritidis.
Assay [15] has as its system Salmonella enteritidis. Description: Antibacterial activity against ciprofloxacin-susceptibility revert strain of Salmonella enteritidis 104 harboring gyrA D87Y/S83F mutant, parC D79N mutant, soxR E16G/R20H mutant and soxS E52K mutant gene after 24 hrs by spectrophotometry. The format is functional, organism-based. Particulars: Salmonella enterica subsp. enterica serovar Enteritidis. The gist of the method:
as §1

Assay [16] concerns Salmonella enteritidis. Description: Antibacterial activity against wild type Salmonella enteritidis 5408 harboring gyrA D87Y mutant gene after 24 hrs by spectrophotometry. The assay is classed as functional, organism-based. Conditions: Salmonella enterica subsp. enterica serovar Enteritidis. The gist of the method:
as §1

Assay [17] deals with Salmonella enteritidis. Description: Antibacterial activity against ciprofloxacin-resistant Salmonella enteritidis 104 harboring gyrA D87Y/S83F mutant, soxR R20H mutant and soxS E52K mutant gene after 24 hrs by spectrophotometry. The format is functional, organism-based. Particulars: Salmonella enterica subsp. enterica serovar Enteritidis. Put shortly:
as §1

For assay [18], the system named is Salmonella enteritidis. Description: Antibacterial activity against wild type Salmonella enteritidis 104 harboring gyrA D87Y mutant gene assessed as width of bacterial rods by microscopy. The assay is classed as functional, Salmonella enterica subsp. enterica serovar Enteritidis.
Assay [19] concerns Salmonella enteritidis. In words: Antibacterial activity against Salmonella enteritidis by CLSI method. Particulars: Salmonella enterica.
The subject of assay [20] is Salmonella enteritidis. In words: Antibacterial activity against wild type Salmonella enteritidis 5408 harboring gyrA D87Y mutant gene assessed as width of bacterial rods by microscopy. The format is functional, Salmonella enterica subsp. enterica serovar Enteritidis.
Assay [21] relates to Salmonella enteritidis. In words: Antibacterial activity against ciprofloxacin-resistant Salmonella enteritidis 5408 harboring gyrA D87Y mutant, gyrB E466D mutant, parE V461G mutant and ramR G25A mutant gene assessed as reduction in swim motility after overnight incubation. The assay is classed as functional, Salmonella enterica subsp. enterica serovar Enteritidis. The gist of the method:
(§3)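 Swim assay: 1 µl of overnight culture spotted centrally on LB with 0.1% gellan gum, dried 1 h at room temperature, incubated overnight at 30°C. Visible spread measured with a ruler (mm). Reduction expressed relative to the parent strain.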

The subject of assay [22] is Salmonella enteritidis. In words: Antibacterial activity against wild type Salmonella enteritidis 104 harboring gyrA D87Y mutant gene assessed as length of bacterial rods by microscopy. The assay is classed as functional, Salmonella enterica subsp. enterica serovar Enteritidis.
Assay [23] has as its system Salmonella enteritidis. In words: Antibacterial activity against ciprofloxacin-resistant Salmonella enteritidis 5408 harboring gyrA D87Y mutant, gyrB E466D mutant, parE V461G mutant and ramR G25A mutant gene after 24 hrs by spectrophotometry. The format is functional, organism-based. Conditions: Salmonella enterica subsp. enterica serovar Enteritidis. The gist of the method:
as §1

The subject of assay [24] is Salmonella enteritidis. In words: Antibacterial activity against ciprofloxacin-resistant Salmonella enteritidis 104 harboring gyrA D87Y/S83F mutant, soxR R20H mutant and soxS E52K mutant gene assessed as reduction in swarm motility after overnight incubation. The format is functional, Salmonella enterica subsp. enterica serovar Enteritidis. Put shortly: as §2
The subject of assay [25] is Salmonella enteritidis. Description: Antibacterial activity against ciprofloxacin-resistant Salmonella enteritidis 104 harboring gyrA D87Y/S83F mutant, soxR R20H mutant and soxS E52K mutant gene assessed as width of bacterial rods by microscopy. The assay is classed as functional, Salmonella enterica subsp. enterica serovar Enteritidis.
Assay [26] deals with Salmonella enteritidis. In words: Antibacterial activity against ciprofloxacin-resistant Salmonella enteritidis 104 harboring gyrA D87Y/S83F mutant, soxR R20H mutant and soxS E52K mutant gene assessed as reduction in swim motility after overnight incubation. The format is functional, Salmonella enterica subsp. enterica serovar Enteritidis. The gist of the method: as §3
Assay [27] concerns Salmonella enteritidis. Description: Antibacterial activity against ciprofloxacin-susceptibility revert strain of Salmonella enteritidis 104 harboring gyrA D87Y/S83F mutant, parC D79N mutant, soxR E16G/R20H mutant and soxS E52K mutant gene assessed as reduction in swim motility after overnight incubation. The assay is classed as functional, Salmonella enterica subsp. enterica serovar Enteritidis. The gist of the method: as §3

Assay [28] relates to Salmonella enteritidis. In words: Antibacterial activity against ciprofloxacin-resistant Salmonella enteritidis 5408 harboring gyrA D87Y mutant, gyrB E466D mutant, parE V461G mutant and ramR G25A mutant gene assessed as length of bacterial rods by microscopy. The assay is classed as functional, Salmonella enterica subsp. enterica serovar Enteritidis.

Five compounds from ChEMBL document CHEMBL1240355 (2010) can be followed below.

Molecules are shown by their SMILES. In brackets after ≈: the same amount, converted by molar mass. Activity calls are given as the source filed them. No cut-off for these calls is given here. Some results are limits rather than exact numbers.

Consider `CC1(C)S[C@@H]2[C@H](NC(=O)[C@H](N)c3ccccc3)C(=O)N2[C@H]1C(=O)O` [AMPICILLIN], for which the MIC in the assay on Salmonella enteritidis [1] turned out to be 0.5 µg/mL (≈ 1.43 µM); against Salmonella enteritidis [2], 1 µg/mL (≈ 2.86 µM); against Salmonella enteritidis [3], 4 µg/mL (≈ 11.4 µM); in the assay on Salmonella enteritidis [4] it was 1 µg/mL (≈ 2.86 µM); in the assay with Salmonella enteritidis [5], 16 µg/mL (≈ 45.8 µM); in the assay on Salmonella enteritidis [6], 4 µg/mL (≈ 11.4 µM).
Regarding `CN(C)[C@@H]1C(O)=C(C(N)=O)C(=O)[C@@]2(O)C(O)=C3C(=O)c4c(O)cccc4[C@@](C)(O)[C@H]3C[C@@H]12` [TETRACYCLINE], the MIC in the assay with Salmonella enteritidis [1] was 0.5 µg/mL (≈ 1.13 µM); in the assay with Salmonella enteritidis [2], 1 µg/mL (≈ 2.25 µM); in the assay with Salmonella enteritidis [3], 2 µg/mL (≈ 4.5 µM); with Salmonella enteritidis [4] it was 1 µg/mL (≈ 2.25 µM); in the assay with Salmonella enteritidis [5] it was 16 µg/mL (≈ 36 µM); against Salmonella enteritidis [6], 2 µg/mL (≈ 4.5 µM).
For the compound `CCn1cc(C(=O)O)c(=O)c2ccc(C)nc21` [NALIDIXIC ACID], the MIC against Salmonella enteritidis [7] was 8 µg/mL (≈ 34.4 µM); against Salmonella enteritidis [1] it was more than 256 µg/mL; in the assay with Salmonella enteritidis [2] it was more than 256 µg/mL; in the assay with Salmonella enteritidis [3], more than 256 µg/mL; with Salmonella enteritidis [4], more than 256 µg/mL; in the assay with Salmonella enteritidis [5] it was more than 256 µg/mL. Further, in the assay with Salmonella enteritidis [6], the MIC was more than 256 µg/mL.
With `O=C(O)c1cn(C2CC2)c2cc(N3CCNCC3)c(F)cc2c1=O` [CIPROFLOXACIN], the outcome in the assay with Salmonella enteritidis [8], in the assay on Salmonella enteritidis [12], with Salmonella enteritidis [15] and with Salmonella enteritidis [16] was Active. Besides, the “inhibition (INH)” value was found to be 36% with Salmonella enteritidis [9]; 46% in the assay on Salmonella enteritidis [10]; 93% in the assay on Salmonella enteritidis [21]; 36% in the assay on Salmonella enteritidis [24]; 66% with Salmonella enteritidis [26]; 90% with Salmonella enteritidis [27]. For the same compound, the Activity in the assay on Salmonella enteritidis [11] came out at 0.51 um; with Salmonella enteritidis [13] it was 1.16 um; with Salmonella enteritidis [14] it was 1.1 um; in the assay with Salmonella enteritidis [18], 0.43 um; with Salmonella enteritidis [20], 0.46 um; in the assay with Salmonella enteritidis [22], 1.02 um. Further, the Activity in the assay with Salmonella enteritidis [25] is recorded as 0.45 um; in the assay on Salmonella enteritidis [28], 1 um. Besides, the outcome with Salmonella enteritidis [17] and in the assay with Salmonella enteritidis [23] was inactive. This compound also yielded an MIC against Salmonella enteritidis [19] of 0.12 µg/mL (≈ 0.362 µM).
With `O=C(N[C@H](CO)[C@H](O)c1ccc([N+](=O)[O-])cc1)C(Cl)Cl` [CHLORAMPHENICOL], the MIC was determined as 2 µg/mL (≈ 6.19 µM) in the assay with Salmonella enteritidis [1]; 2 µg/mL (≈ 6.19 µM) in the assay with Salmonella enteritidis [2]; 16 µg/mL (≈ 49.5 µM) in the assay with Salmonella enteritidis [3]; 4 µg/mL (≈ 12.4 µM) against Salmonella enteritidis [4]; 128 µg/mL (≈ 396 µM) against Salmonella enteritidis [5]; 8 µg/mL (≈ 24.8 µM) against Salmonella enteritidis [6].

What is called MIC is the lowest concentration found to suppress growth. The low end stands for a more susceptible organism, the high end for a less susceptible organism.
